Test results published in ChEMBL document CHEMBL4038284, “Synthesis of novel quinoline-based 4,5-dihydro-1H-pyrazoles as potential anticancer, antifungal, antibacterial and antiprotozoal agents” (Eur J Med Chem, 2017).
The source made the active and inactive calls. The rule behind the calls is not given here.

How the values were obtained:
RPMI-8226 = assay: Growth inhibition of human RPMI8226 cells incubated for 48 hrs by sulforhodamine B assay; type: functional; settings: RPMI-8226, 48 h; for CC50: read-out: LC50 (the source's name)
Method in brief: (§1)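 NCI 60-line screen. Cells in RPMI-1640 with 5% FBS and 2 mM L-glutamine, preincubated 24 h, then time-zero plates TCA-fixed. Compounds from DMSO stocks given at five final concentrations (100, 10, 1.0, 0.1, 0.01 µM) for 48 h at 37 °C, 5% CO2. Cells fixed with 10% TCA, SRB-stained, read at 515 nm. GI50 is the concentration giving 50% lower net protein increase versus control.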

HOP-62 = assay: Growth inhibition of human HOP62 cells incubated for 48 hrs by sulforhodamine B assay; type: functional; settings: HOP-62, 48 h; for CC50: read-out: LC50 (the source's name)
Method in brief: (§2)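 NCI five-dose SRB assay (100, 10, 1.0, 0.1, 0.01 µM) with 48 h exposure in RPMI-1640 with 5% FBS and 2 mM L-glutamine. Cells fixed with TCA and stained with SRB, read at 515 nm. GI50 is the concentration where [(Ti−Tz)/(C−Tz)]×100 = 50.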

HOP-92 = assay: Growth inhibition of human HOP92 cells incubated for 48 hrs by sulforhodamine B assay; type: functional; settings: HOP-92, 48 h
Method in brief: (§3)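 Five-dose NCI SRB assay at 100, 10, 1.0, 0.1 and 0.01 μM for 48 h at 37 °C, 5% CO2. Medium was RPMI-1640 with 5% FBS and 2 mM glutamine. Time-zero plates were TCA-fixed at compound addition, A515 read after SRB staining. GI50 was solved from [(Ti−Tz)/(C−Tz)]×100 = 50. Values beyond the tested range are given as > or <.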

NCI-H23 = assay: Growth inhibition of human NCI-H23 cells incubated for 48 hrs by sulforhodamine B assay; type: functional; settings: NCI-H23, 48 h; for CC50: read-out: LC50 (the source's name); method in brief: as §3
HCT-116 = assay: Growth inhibition of human HCT116 cells incubated for 48 hrs by sulforhodamine B assay; type: functional; settings: HCT-116, 48 h; method in brief: as §2
HT-29 = assay: Growth inhibition of human HT-29 cells incubated for 48 hrs by sulforhodamine B assay; type: functional; settings: HT-29, 48 h; method in brief: as §3
SF-268 [1] = assay: Growth inhibition of human SF268 cells incubated for 48 hrs by sulforhodamine B assay; type: functional; settings: SF-268, 48 h; for CC50: read-out: LC50 (the source's name); method in brief: as §3
SF-539 = assay: Growth inhibition of human SF539 cells incubated for 48 hrs by sulforhodamine B assay; type: functional; settings: SF-539, 48 h; for CC50: read-out: LC50 (the source's name)
Method in brief: (§4)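 NCI-60 panel cells grown in RPMI-1640 with 5% FBS and 2 mM L-glutamine, preincubated 24 h at 37 °C/5% CO2. Time-zero plates were TCA-fixed at compound addition. DMSO stocks were diluted in medium and tested at five final concentrations (100, 10, 1.0, 0.1, 0.01 µM) for 48 h. Cells were TCA-fixed, stained with SRB and read at 515 nm. GI50 = 50% lower net protein increase versus control.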

LOX IMVI [2] = assay: Growth inhibition of human LOXIMVI cells incubated for 48 hrs by sulforhodamine B assay; type: functional; settings: for CC50: read-out: LC50 (the source's name); method in brief: as §3
UACC-257 = assay: Growth inhibition of human UACC257 cells incubated for 48 hrs by sulforhodamine B assay; type: functional; settings: UACC-257, 48 h; for CC50: read-out: LC50 (the source's name); method in brief: as §4
OVCAR-4 = assay: Growth inhibition of human OVCAR4 cells incubated for 48 hrs by sulforhodamine B assay; type: functional; settings: OVCAR-4, 48 h; method in brief: as §3
OVCAR-5 = assay: Growth inhibition of human OVCAR5 cells incubated for 48 hrs by sulforhodamine B assay; type: functional; settings: OVCAR-5, 48 h; for CC50: read-out: LC50 (the source's name); method in brief: as §1
ACHN = assay: Growth inhibition of human ACHN cells incubated for 48 hrs by sulforhodamine B assay; type: functional; settings: for CC50: read-out: LC50 (the source's name); method in brief: as §1
SN12C = assay: Growth inhibition of human SN12C cells incubated for 48 hrs by sulforhodamine B assay; type: functional; settings: for CC50: read-out: LC50 (the source's name); method in brief: as §4
TK-10 = assay: Growth inhibition of human TK10 cells incubated for 48 hrs by sulforhodamine B assay; type: functional; settings: TK-10, 48 h; for CC50: read-out: LC50 (the source's name); method in brief: as §1
PC-3 = assay: Growth inhibition of human PC3 cells incubated for 48 hrs by sulforhodamine B assay; type: functional; settings: PC-3, 48 h; for CC50: read-out: LC50 (the source's name); method in brief: as §3
T47D = assay: Growth inhibition of human T47D cells incubated for 48 hrs by sulforhodamine B assay; type: functional; settings: for CC50: read-out: LC50 (the source's name); method in brief: as §4
NCI-H322M = assay: Growth inhibition of human NCI-H322M cells at 10 uM incubated for 48 hrs by sulforhodamine B assay; type: functional, cell-based
Method in brief: (§5)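 NCI 60-line panel, single 10 μM dose. Cells were grown in RPMI-1640 with 5% FBS and 2 mM L-glutamine and pre-incubated 24 h before compound addition (DMSO stock). Exposure was 48 h at 37 °C, 5% CO2. Cells were fixed with cold TCA (10% final), stained with 0.4% SRB, bound dye dissolved in 10 mM Tris base, A515 read. Growth was taken relative to time-zero and untreated control plates.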

SF-268 [3] = assay: Growth inhibition of human SF268 cells at 10 uM incubated for 48 hrs by sulforhodamine B assay; type: functional, cell-based; method in brief: as §5
LOX IMVI [4] = assay: Growth inhibition of human LOXIMVI cells at 10 uM incubated for 48 hrs by sulforhodamine B assay; type: functional, cell-based; method in brief: as §5
CAKI-1 = assay: Growth inhibition of human Caki1 cells at 10 uM incubated for 48 hrs by sulforhodamine B assay; type: functional, cell-based
Method in brief: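 NCI 60-cell-line screen at a single 10 µM dose. Cells in RPMI-1640 with 5% FBS and 2 mM L-glutamine, pre-incubated 24 h, then treated for 48 h at 37 °C. TCA fixation, sulforhodamine B staining, absorbance at 515 nm. Percentage growth calculated against time-zero and untreated controls.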

Candida albicans = assay: Growth inhibition of Candida albicans ATCC 10231 at 125 ug/ml incubated for 48 hrs under dark condition by broth microdilution method relative to control; type: functional; settings: ATCC 10231, 48 h, read-out: GI
Method in brief: (§6)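 CLSI M27-A3 broth microdilution in RPMI-1640, DMSO ≤1%. Inoculum 1-5 × 10^3 CFU/mL. Incubated 48 h at 30 °C, dark. % inhibition = 100 − (OD405 test − sterility control)/(OD405 growth control − sterility control), with growth and sterility control wells. Triplicate.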

Cryptococcus neoformans = assay: Growth inhibition of Cryptococcus neoformans ATCC 32264 at 125 ug/ml incubated for 48 hrs under dark condition by broth microdilution method relative to control; type: functional; settings: ATCC 32264, 48 h, read-out: GI; method in brief: as §6
Staphylococcus aureus = assay: Antibacterial activity against methicillin-resistant Staphylococcus aureus ATCC 43300 after 24 hrs by resazurin dye based microdilution assay; type: functional; settings: ATCC 43300, 24 h
Method in brief: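 Broth microdilution in Mueller Hinton broth, inoculum 5 × 10^5 – 8 × 10^5. Compound stocks diluted in MHB with 5% DMSO and 0.1% Tween 80. Incubation 24 h at 35-37 °C. MIC is the lowest concentration with visible growth inhibition and/or by resazurin (1 mg/mL) read-out. Gentamicin as control. Run in duplicate, replicated at least three times.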

Structure (SMILES)	GI50 (RPMI-8226)	CC50 (RPMI-8226)	GI50 (HOP-62)	GI50 (HOP-92)	GI50 (NCI-H23)	GI50 (HCT-116)	GI50 (HT-29)	GI50 (SF-268 [1])	GI50 (SF-539)	GI50 (LOX IMVI [2])	GI50 (UACC-257)	GI50 (OVCAR-4)	GI50 (OVCAR-5)	CC50 (OVCAR-5)	GI50 (ACHN)	CC50 (ACHN)	GI50 (SN12C)	GI50 (TK-10)	CC50 (TK-10)	GI50 (PC-3)	also measured
COc1cccc2c1C(=O)c1c(O)c3c(c(O)c1C2=O)C[C@@](O)(C(=O)CO)C[C@@H]3O[C@H]1C[C@H](N)[C@H](O)[C@H](C)O1 [DOXORUBICIN]	0.08 µM	100 µM	0.07 µM	0.1 µM	0.15 µM	0.08 µM	0.12 µM	0.1 µM	0.12 µM	0.07 µM	0.14 µM	0.37 µM	0.41 µM	100 µM	0.08 µM	100 µM	0.07 µM	0.38 µM	90 µM	0.32 µM	GI50 (T47D): 0.06 µM
COc1cc(C2=NN(c3ccc(Cl)cc3)C(c3cccc(Nc4ccnc5cc(Cl)ccc45)c3)C2)cc(OC)c1OC (configuration not stated)																					growth inhibition (GI) (NCI-H322M): inactive; growth inhibition (GI) (SF-268 [3]): inactive; growth inhibition (GI) (LOX IMVI [4]): inactive; growth inhibition (GI) (CAKI-1): inactive; inhibition of growth at 125 µg/mL (Candida albicans): 16.7%; inhibition of growth at 125 µg/mL (Cryptococcus neoformans): 17.1%; MIC (Staphylococcus aureus): > 1000 µg/mL
O=CN1N=C(c2ccc(Cl)cc2)CC1c1cccc(Nc2ccnc3cc(Cl)ccc23)c1 (configuration not stated)	0.61 µM	> 100 µM	1.21 µM	1.45 µM	1.07 µM	1.2 µM	1.28 µM	2.73 µM	1.69 µM	1.29 µM	1.47 µM	0.64 µM	9.42 µM	> 100 µM	2.64 µM	> 100 µM	3.99 µM	2.34 µM	> 100 µM	1.69 µM	growth inhibition (GI) (NCI-H322M): Active; growth inhibition (GI) (SF-268 [3]): Active; growth inhibition (GI) (LOX IMVI [4]): Active; CC50 (HOP-62): 70 µM; LC50 (concentration giving 50% net cell kill) (HOP-92): > 100 µM; CC50 (NCI-H23): > 100 µM; LC50 (concentration killing 50% of cells) (HCT-116): 17.2 µM; LC50 (HT-29): 56.4 µM; CC50 (SF-268 [1]): > 100 µM; CC50 (SF-539): 35.1 µM; CC50 (LOX IMVI [2]): 9.05 µM; CC50 (UACC-257): > 100 µM; CC50 (OVCAR-4; read-out: LC50 (the source's name)): 79.8 µM; CC50 (SN12C): > 100 µM; CC50 (PC-3): > 100 µM; GI50 (T47D): 0.82 µM; CC50 (T47D): > 100 µM; inhibition of growth at 125 µg/mL (Candida albicans): 35.7%; inhibition of growth at 125 µg/mL (Cryptococcus neoformans): 75.7%; MIC (Staphylococcus aureus): > 1000 µg/mL
COc1ccc(C(=O)/C=C/c2cccc(Nc3ccnc4cc(Cl)ccc34)c2)cc1	0.57 µM	> 100 µM	1.44 µM	1.09 µM	1.49 µM	0.84 µM	1.64 µM	2.47 µM	1.7 µM	1.58 µM	2.07 µM	1 µM	2.6 µM	> 100 µM	1.73 µM	> 100 µM	1.3 µM	1.64 µM	> 100 µM	2.51 µM	growth inhibition (GI) (NCI-H322M): Active; growth inhibition (GI) (SF-268 [3]): Active; growth inhibition (GI) (LOX IMVI [4]): Active; CC50 (HOP-62): > 100 µM; LC50 (concentration giving 50% net cell kill) (HOP-92): > 100 µM; CC50 (NCI-H23): > 100 µM; LC50 (concentration killing 50% of cells) (HCT-116): > 100 µM; LC50 (HT-29): > 100 µM; CC50 (SF-268 [1]): > 100 µM; CC50 (SF-539): > 100 µM; CC50 (LOX IMVI [2]): > 100 µM; CC50 (UACC-257): > 100 µM; CC50 (SN12C): > 100 µM; CC50 (PC-3): > 100 µM; GI50 (T47D): 0.66 µM; CC50 (T47D): > 100 µM; inhibition of growth at 125 µg/mL (Candida albicans): 46.8%; inhibition of growth at 125 µg/mL (Cryptococcus neoformans): 34.4%; MIC (Staphylococcus aureus): > 1000 µg/mL
